The list is not random: actives were taken first. Their share in the collection is about 3.3%.
CendR NRP1 mod – alters CendR peptide binding to human NRP-1; AID 602438; FAM-RPARPAR peptide binding to NRP-1, fluorescence polarization; inhibition, % at 25 µM; 360,000 tested, 0.85% active; O14786;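 active means inhibition or corrected inhibition above about 18%, plus a signal ratio from 0.5 to 1.5, limit read from the data, passing the limit was not always enough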
SENP8 block-1 – inhibitors of human SENP8 protease | purified SENP8, Z-RLRGG-aminoluciferin cleavage, luminescence | AID 2540 | inhibition, % at 10 µM | 330,000 tested, 1.2% active; in the data active means inhibition above about 50%
SENP7 inh – SENP7 protease inhibition | inhibition, % at 5 µM | 330,000 tested, 1.5% active | Q9BQF6 | recombinant SENP7, Z-RLRGG-aminoluciferin luminescence, 40 min | AID 434973;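 active means inhibition above about 50% at the single test dose, limit read from the data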
Target sequence (Q9BQF6 706-1050 limits assumed): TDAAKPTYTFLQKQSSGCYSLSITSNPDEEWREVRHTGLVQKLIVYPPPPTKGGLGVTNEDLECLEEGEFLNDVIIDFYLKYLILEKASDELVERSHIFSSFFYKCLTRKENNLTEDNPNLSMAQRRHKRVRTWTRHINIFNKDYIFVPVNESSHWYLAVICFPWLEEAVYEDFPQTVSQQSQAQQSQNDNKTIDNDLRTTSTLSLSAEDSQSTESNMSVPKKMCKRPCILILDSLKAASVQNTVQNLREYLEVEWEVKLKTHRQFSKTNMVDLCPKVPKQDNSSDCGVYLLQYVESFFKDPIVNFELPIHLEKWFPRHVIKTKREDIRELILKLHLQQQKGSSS
SENP8 block-2 – SENP8 (human) protease inhibition; Q96LD8; recombinant SENP8, Nedd8 substrate fluorescence; inhibition, % at 20 µM; 360,000 tested, 0.64% active; AID 602440; in the data active means inhibition mostly above about 40%, no sharp cut-off; inactive means mostly below about 27%
SENP1 FRET inh – inhibitors of human SENP1 SUMO protease catalytic domain | AID 624204 | Q9P0U3 | inhibition, % at 10 µM | recombinant SENP1 catalytic domain, CyPet-SUMO1-YPet FRET cleavage | 360,000 tested, 0.21% active;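 active means inhibition at least 30% at 10 µM, raw YFP signal under a set limit, fluorescence ratio 0.5 to 1.5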
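Test system: hSENP1 catalytic domain, recombinant; Amount: 20 pM final SENP1 enzyme; Medium: Tris pH 8 buffer plus EDTA, NaCl, BME, BSA, NP40, catalase; Schedule: 50 min enzyme reaction, room temperature, light-protected; Technique: FRET fluorescence in CFP and YFP emission channels; Controls: no-enzyme wells low, DMSO-plus-enzyme wells high control.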
SENP6 inh – blocks the human protease SENP6 | Q9GZR1 | Recombinant SENP6 catalytic domain, aminoluciferin luminescence | inhibition, % at 10 µM | 330,000 tested, 1.8% active;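 active means inhibition above about 50% at the single tested dose, limit read from the data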
Large screens that a line does not name were inactive.

O=C1c2ccccc2-c2c1nc1c([n+]2[O-])CCCC1	SENP8 block-2 42
CCCN1CCC(=O)N([C@H](COc2ccccc2)CC(C)C)CC1	CendR NRP1 mod 28.3
O=C(O)c1ccc(-c2ccc(-c3ccccc3)cc2)s1	SENP8 block-1 97, SENP7 inh 101, SENP6 inh 99
CCOC(=O)c1cnc(-c2ccccc2)nc1N(C)C	none
O/C(=C\c1nc2ccccc2nc1/C=C(\O)c1ccccc1)c1ccccc1	none
CC(Sc1nnc(-c2ccc(C(C)(C)C)cc2)n1C)C(N)=O (stereo unspecified)	CendR NRP1 mod 23.7
CC(=O)Nc1cccc(Nc2cc(C)nn2C)c1	none (no result: SENP8 block-1, SENP7 inh, SENP6 inh)
COc1cccc(NC(=S)/C(=C(\[O-])c2ccc(C)c([N+](=O)[O-])c2)[n+]2ccccc2)c1	SENP8 block-2 39
COc1ccc(NS(=O)(=O)c2cc(NC(=O)C3=NN(c4ccccc4)C(=O)CC3)ccc2OC)cc1	CendR NRP1 mod 27
COc1cc(C(O)c2nc(-c3cccc(C(C)C)c3)cs2)ccc1F (stereo unspecified)	none (no result: SENP8 block-1, SENP7 inh, SENP6 inh)
CS(=O)(=O)N1CCN(c2ccc([N+](=O)[O-])c(N3CCOCC3)c2)CC1	CendR NRP1 mod 28
O=C(NCc1ccc(Cl)cc1)C1CCC(=O)N(C2CC2)C1 (stereo unspecified)	CendR NRP1 mod 20.2
CC(C)c1c(C(=O)N/N=C/c2ccc3c(c2)OCO3)nnn1-c1nonc1N	none
O=c1oc2c(-c3cccc(F)c3)cc(O)cc2s1	CendR NRP1 mod 33.3
C(=Cc1nc2ccccc2o1)c1ccc2c(c1)OCO2	CendR NRP1 mod 26.4 (no result: SENP8 block-1, SENP7 inh, SENP6 inh)
CCOc1c2ccc(C(=O)NCCc3cccs3)cc2nn1CC	CendR NRP1 mod 25
C/C(=N\N(c1ccccc1)c1ccccc1)c1ccc(O)cc1	none
Cc1nn(CC#N)c(=O)n1-c1ccc(Cl)cc1	none
CCCN1C(=O)/C(=C/c2nc3ccccc3c(=O)[nH]2)c2ccccc21	none
CC1CCCC(C)N1/N=C/c1ccc(O)c(O)c1 (stereo unspecified)	SENP8 block-2 51
CN1CCN(S(=O)(=O)c2ccc(N3CCc4ccccc4C3)nc2)CC1	CendR NRP1 mod 21
CSC1=NC=C(C#N)C2=NC(c3c(Cl)cccc3Cl)NN12 (stereo unspecified)	SENP8 block-2 51.5 (no result: SENP8 block-1, SENP7 inh, SENP6 inh)
C1CN(c2nc3nonc3nc2N2CCSCC2)CCO1	none
CC(C)NC(=O)c1c(CSc2ccccc2)noc1C(=O)NCc1ccccc1	CendR NRP1 mod 32
CC1(C)C(=O)CC[C@@]2(C)[C@H]1CC[C@@]1(C)CC3=C(CC[C@@H]12)[C@@]1(C)CCC(=O)C(C)(C)[C@@H]1CC3	none (no result: CendR NRP1 mod, SENP8 block-2, SENP1 FRET inh)
N=C1C(=O)OCC1c1cc(Cl)ccc1NC(=O)Nc1ccccc1 (stereo unspecified)	CendR NRP1 mod 39
CCOc1ccc(S(=O)(=O)N2CCC(C(=O)Nc3cc(S(C)(=O)=O)ccc3Cl)CC2)cc1	none
COC(=O)C[C@H]1c2cc(F)cc(F)c2S(=O)(=O)N1C1CCN(Cc2ccccc2)CC1	CendR NRP1 mod 27
CCCCCCn1cc(CN2CC(N3CCCC3)CS2(=O)=O)nn1 (stereo unspecified)	none (no result: SENP8 block-1, SENP7 inh, SENP6 inh)
CN1OC[C@@H]2CN(S(=O)(=O)c3ccccc3)[C@H](c3ccccc3Br)C[C@@H]21	none (no result: SENP8 block-1, SENP7 inh, SENP6 inh)
CCOc1ccc2nc(N3CCC(C(=O)N4CCN(C5CCCCC5)CC4)CC3)sc2c1	none
COc1ccc(NS(=O)(=O)c2csc(C(=O)N3CCCC3)c2)c(OC)c1	CendR NRP1 mod 19
Nc1ccc(C#Cc2c(-c3ccsc3)oc3ccc(N4CCOCC4)cc23)cc1	CendR NRP1 mod 26.0
CC(C)[C@@H]1CC2=C(C(=O)OC(C)(C)O2)[C@H](CCc2ccccc2)O1	none (no result: SENP8 block-1, SENP7 inh, SENP6 inh)
COCCCNc1oc(-c2ccccc2Cl)nc1C#N	none
CC(OC(=O)c1cc(Br)ccc1O)C(=O)Nc1ccc(S(=O)(=O)N2CCCC2)cc1 (stereo unspecified)	CendR NRP1 mod 25.2
CCOc1ccc(NC(=O)CN2C(=O)C3CC=CCC3C2=O)cc1 (stereo unspecified)	none
COc1ccc(CNC(=O)CN2C(=O)CSc3ccc(S(=O)(=O)N4CCOCC4)cc32)cc1	CendR NRP1 mod 33
CCOC(=O)[C@H]1[C@H]2COc3cc(OC)ccc3[C@@H]2N2C(=O)N(c3cccc(F)c3)C(=O)[C@@]12C	none
CCOC(=O)c1csc(COc2ccc(OC)cc2)n1	CendR NRP1 mod 30.4

Source: PubChem
